Results on seven compounds are retold here after ChEMBL document CHEMBL3244326, “Synthesis and antiviral activity of certain thiazole C-nucleosides” (J Med Chem, 1977).

Data set [1] concerns Ehrlich. In words: Inhibition of purine nucleotide biosynthesis in mouse Ehrlich ascites tumor cells assessed as inhibition of [14C]hypoxanthine into adenine nucleotides at 1 mM after 60 mins incubation. To be noted: 1 h. The data set is classed as functional. The method, boiled down: (§1)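 Ehrlich ascites tumor cell suspensions preincubated at 37 °C for 20 min with or without 1 mM compound. [14C]Hypoxanthine (55 µCi/µmol) then added to a final 0.1 mM, followed by 60 min more incubation. Adenine (AMP+ADP+ATP) and guanine (GMP+GDP+GTP) nucleotides separated by TLC on PEI-cellulose; % inhibition of label incorporation.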

In data set [2] the test system is Ehrlich. In words: Inhibition of purine nucleotide biosynthesis in mouse Ehrlich ascites tumor cells assessed as inhibition of [14C]hypoxanthine into guanine nucleotides at 1 mM after 60 mins incubation. The data set is classed as functional. To be noted: 1 h. The method in brief:
as §1

Another data set relates to Human alphaherpesvirus 1. Kind of data set: Antiviral activity against type 1 herpes simplex virus type 1 infected in human KB cells assessed as reduction in cytopathic effect after 72 hrs incubation. The data set is classed as functional, organism-based. The method in brief:
(§2)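 Human nasopharyngeal carcinoma (KB) cells infected with virus and tested at compound concentrations of 1000 to 1 ug/ml. After 72 h incubation at 37 °C, inhibition of viral cytopathic effect was scored by observation and expressed as a virus rating (VR). Values are the average of one to five tests.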

Another data set concerns KB. In words: Antiviral activity against type 13 rhinovirus infected in human KB cells assessed as reduction in cytopathic effect after 72 hrs incubation. The data set is classed as functional, cell-based. Particulars: Human rhinovirus A13. The method in brief: as §2
For data set [3], the system named is Mus musculus. Kind of data set: Toxicity in mouse assessed as survival at 99 mg/kg, po. The format is organism-based. Further details: dose 99 mg/kg, route oral. Particulars: in vivo. The method, boiled down:
(§3)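 Uninfected toxicity-control mice, 5 per dose, received compound by the oral route alongside the infected groups. Survivors/total recorded, and weight gain was observed.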

The subject of data set [4] is Human respirovirus 1. Kind of data set: Antiviral activity against type 1 parainfluenza virus infected in mouse assessed as mouse mean death day at 99 mg/kg, po thrice a day for 8 days after 1 hr viral infection (reference value: 8.9 days). The data set is classed as functional.
The test system of data set [5] is Human respirovirus 1. In words: Antiviral activity against type 1 parainfluenza virus infected in mouse assessed as mouse mean death day at 49.5 mg/kg, po thrice a day for 8 days after 1 hr viral infection (reference value: 8.9 days). The data set is classed as functional.
Data set [6] concerns Human respirovirus 1. Kind of data set: Antiviral activity against type 1 parainfluenza virus infected in mouse assessed as mouse survival at 38.8 mg/kg, po thrice a day for 8 days after 1 hr viral infection. The data set is classed as functional, organism-based. Further details: dose 38.8 mg/kg. The method, boiled down: (§4)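 Sendai (type 1 parainfluenza) virus given intranasally to female mice (18-20 g). Oral dosing three times daily for 8 days, beginning 1 h post-inoculation; 10 infected mice per dose, with a carboxymethylcellulose placebo group. Survivors/total counted, with p values for the survivor increase.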

In data set [7] the test system is Human respirovirus 1. In words: Antiviral activity against type 1 parainfluenza virus infected in mouse assessed as mouse survival at 155 mg/kg, po thrice a day for 8 days after 1 hr viral infection. The data set is classed as functional, organism-based. More on the design: dose 155 mg/kg. The method in brief:
as §4

The subject of data set [8] is Human respirovirus 1. In words: Antiviral activity against type 1 parainfluenza virus infected in mouse assessed as mouse survival at 77.5 mg/kg, po thrice a day for 8 days after 1 hr viral infection. The data set is classed as functional, organism-based. Further details: dose 77.5 mg/kg. The method in brief: as §4
Data set [9] has as its system Mus musculus. Kind of data set: Toxicity in mouse assessed as survival at 155 mg/kg, po. To be noted: in vivo. More on the design: dose 155 mg/kg, route oral. The data set is classed as organism-based. The method, boiled down: as §3
The test system of data set [10] is Mus musculus. Kind of data set: Toxicity in mouse assessed as survival at 77.5 mg/kg, po. The data set is classed as organism-based. More on the design: dose 77.5 mg/kg, route oral. Particulars: in vivo. The method in brief: as §3
The test system of data set [11] is Human respirovirus 1. In words: Antiviral activity against type 1 parainfluenza virus infected in mouse assessed as mouse mean death day at 155 mg/kg, po thrice a day for 8 days after 1 hr viral infection (reference value: 8.9 days). The format is functional.
The subject of data set [12] is Human respirovirus 1. Kind of data set: Antiviral activity against type 1 parainfluenza virus infected in mouse assessed as mouse mean death day at 77.5 mg/kg, po thrice a day for 8 days after 1 hr viral infection (reference value: 8.9 days). The data set is classed as functional.
Data set [13] deals with Human respirovirus 1. In words: Antiviral activity against type 1 parainfluenza virus infected in mouse assessed as mouse mean death day at 38.8 mg/kg, po thrice a day for 8 days after 1 hr viral infection (reference value: 8.9 days). The data set is classed as functional.
Data set [14] concerns Human respirovirus 1. In words: Antiviral activity against type 1 parainfluenza virus infected in mouse assessed as mouse survival at 104 mg/kg, po thrice a day for 8 days after 1 hr viral infection. The format is functional, organism-based. More on the design: dose 104 mg/kg. The method, boiled down: as §4
The test system of data set [15] is Mus musculus. In words: Toxicity in mouse assessed as survival at 104 mg/kg, po. The data set is classed as organism-based. More on the design: dose 104 mg/kg, route oral. To be noted: in vivo. The method, boiled down: as §3
Data set [16] has as its system Human respirovirus 1. In words: Antiviral activity against type 1 parainfluenza virus infected in mouse assessed as mouse mean death day at 104 mg/kg, po thrice a day for 8 days after 1 hr viral infection (reference value: 8.9 days). The format is functional.
The subject of data set [17] is Human respirovirus 1. Kind of data set: Antiviral activity against type 1 parainfluenza virus infected in mouse assessed as mouse mean death day at 52 mg/kg, po thrice a day for 8 days after 1 hr viral infection (reference value: 8.9 days). The format is functional.
Data set [18] relates to Human respirovirus 1. In words: Antiviral activity against type 1 parainfluenza virus infected in mouse assessed as mouse mean death day at 26 mg/kg, po thrice a day for 8 days after 1 hr viral infection (reference value: 8.9 days). The format is functional.

Calls of active or inactive are those of the source. The calls are words filed in the database; no cut-off is given here.

Regarding `NC(=O)c1cnc([C@@H]2O[C@H](CO)[C@@H](O)[C@H]2O)s1`, the inhibition at 1000 µM in the data set on Ehrlich [1] came to 1%; in the data set with Ehrlich [2], 6.8%. Besides, the outcome with Human alphaherpesvirus 1 and in the data set on KB was inactive.
In the case of `NC(=S)c1csc([C@@H]2O[C@H](CO)[C@@H](O)[C@H]2O)n1`, the inhibition at 1000 µM in the data set on Ehrlich [1] worked out at 0%; in the data set with Ehrlich [2], 12%. Besides, the outcome with Human alphaherpesvirus 1 and with KB was inactive.
On to `C[C@H]1O[C@@H](c2nc(C(N)=O)cs2)[C@H](O)[C@@H]1O`, for which the inhibition at 1000 µM in the data set with Ehrlich [1] and with Ehrlich [2] was 0% in each case. Also, the outcome in the data set with Human alphaherpesvirus 1 and in the data set with KB was inactive.
Turning to `NC(=O)c1ncn([C@@H]2O[C@H](CO)[C@@H](O)[C@H]2O)n1` [RIBAVIRIN], in the data set on Mus musculus [3], the Activity result was “Non-toxic”. Besides, the Time is 10 days in the data set with Human respirovirus 1 [4] and 12 days with Human respirovirus 1 [5].
Consider `CC(=O)OC[C@H]1O[C@@H](c2nc(C(N)=O)cs2)[C@H](OC(C)=O)[C@@H]1OC(C)=O`, for which the inhibition at 1000 µM in the data set on Ehrlich [1] stood at 0%; with Ehrlich [2] it was 42%. For the same compound, the result in the data set with Human alphaherpesvirus 1 was Active. Also, the outcome in the data set with KB was inactive. Also, the Survival entry in the data set on Human respirovirus 1 [6], in the data set on Human respirovirus 1 [7] and with Human respirovirus 1 [8] was “Active” in each case. For the same compound, the Activity entry with Mus musculus [9] and with Mus musculus [10] was “Non-toxic” in each case. Moreover, the Time in the data set with Human respirovirus 1 [11] was found to be 8.6 days; with Human respirovirus 1 [12] it was 11.9 days; in the data set with Human respirovirus 1 [13], 11 days.
Take `NC(=O)c1csc(-c2ccc(CO)o2)n1`: the inhibition at 1000 µM in the data set with Ehrlich [1] and with Ehrlich [2] was 0% each time. Moreover, the result in the data set on Human alphaherpesvirus 1 and in the data set on KB was inactive.
Regarding `NC(=O)c1csc([C@@H]2O[C@H](CO)[C@@H](O)[C@H]2O)n1` [TIAZOFURIN], the inhibition at 1000 µM was determined as 0% in the data set on Ehrlich [1] and 69% in the data set on Ehrlich [2]. Besides, the result with Human alphaherpesvirus 1 and in the data set with KB was Active. For the same compound, in the data set with Human respirovirus 1 [14], the Survival entry is “Active”. Also, in the data set on Mus musculus [15], the Activity entry was “Non-toxic”. Also, the Time with Human respirovirus 1 [16] is 12.3 days; with Human respirovirus 1 [17] it was 11 days; with Human respirovirus 1 [18], 10.9 days.
